Measured values taken from ChEMBL document CHEMBL3997810, “A Novel Potent Anticancer Compound Optimized from a Natural Oridonin Scaffold Induces Apoptosis and Cell Cycle Arrest through the Mitochondrial Pathway” (J Med Chem, 2017).

Columns and labels:
MCF7 [1] = assay: Downregulation of CyclinB protein expression in human MCF7 cells after 48 hrs by Western blot method; assay type: functional, cell-based
Procedure, shortened: (§1)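 MCF-7 cells exposed to 0–1 μM compound for 48 h, then lysed on ice. Lysate (20 μg protein) run on 8–12% SDS-PAGE and transferred to PVDF. Probed overnight at 4 °C with primary antibodies, then fluorescent secondaries. Band densities normalized to β-actin. Mean ± SD of three independent experiments.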

Mus musculus [2] = assay: Toxicity in Balb/c nude mouse xenografted with human MCF7 cells assessed as changes in body weight at 20 mg/kg/day, iv for 4 weeks measured once in 2 days during compound dosing; assay type: organism-based; details: in vivo
Procedure, shortened: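 Mice received 1 × 10^6 tumor cells subcutaneously in the right flank: MCF-7 in male BALB/c nude mice aged six weeks, H22 in male ICR mice aged five weeks. After 7 d they were randomized (six or eight per group). Dosing was 20 mg/kg iv daily in 10% DMF/2% poloxamer/88% saline for 21 or 28 days; saline control. Body weight was recorded every 2 days.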

[3] = Antiproliferative activity against human KB/CP4 cells after 48 hrs by MTT assay; assay type: functional, cell-based; details: KB/CP4, 48 h
Procedure, shortened: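 Colorimetric MTT assay. KB-3-1, NCI-H460 and Bel-7404 cells were seeded at 4000 cells/well; resistant KB/CP4, NCI-H460/MX20 and Bel-7404/CP20 were seeded at 7000 cells/well. Cells were pre-incubated 24 h at 37 °C, 5% CO2, then exposed to a compound concentration series for 48 h with DMSO ≤0.25%. Absorbance read at 570 nm. Quadruplicate wells, three repeats; means ± SD.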

MCF7 [4] = assay: Induction of apoptosis in human MCF7 cells assessed as decrease in pro-caspase-3 to caspase-3 protein expression ratio after 48 hrs by Western blot method; assay type: functional, cell-based; procedure, shortened: as §1
MGC-803 = assay: Antiproliferative activity against human MGC803 cells after 72 hrs by MTT assay; assay type: functional, cell-based; details: MGC-803, 72 h
Procedure, shortened: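 MGC-803 and MCF-7 cells grown in DMEM (MCF-7 with 1× NEAA); Bel-7402 and K562 grown in RPMI 1640; all media with 10% FBS. Cells seeded at 3500/well, pre-incubated 24 h, then exposed to compounds in fresh medium (DMSO ≤0.25%) for 72 h at 37 °C. MTT read-out at 570 nm. Quadruplicate wells, repeated three times; means ± SD (n = 3).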

Mus musculus [5] = assay: Cardiotoxicity in Balb/c nude mouse xenografted with human MCF7 cells assessed as morphological changes in heart at 20 mg/kg/day, iv for 4 weeks by hematoxylin and eosin staining based microscopic method; assay type: toxicity, organism-based; details: in vivo, 672 h
Procedure, shortened: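 Male BALB/c nude mice (6 weeks old) carrying subcutaneous MCF-7 xenografts (1 × 10^6 cells). Dosed iv 20 mg/kg daily for 28 days in 10% DMF/2% poloxamer/88% saline; six mice per group. Organs then fixed in 4% paraformaldehyde, paraffin-embedded, cut at 5 μm, stained with Harris hematoxylin and eosin-phloxine, and examined by light microscopy.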

Mus musculus [6] = assay: Toxicity in Balb/c nude mouse xenografted with human MCF7 cells assessed as morphological changes in spleen at 20 mg/kg/day, iv for 4 weeks by hematoxylin and eosin staining based microscopic method; assay type: organism-based; details: in vivo, 672 h
Procedure, shortened: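 Male BALB/c nude mice aged six weeks received 1 × 10^6 MCF-7 cells subcutaneously in the right flank. After 7 d they were randomized and dosed 20 mg/kg iv once daily in 10% DMF/2% poloxamer/88% saline; saline control. Heart, liver, spleen, lung and kidney were fixed in 4% paraformaldehyde, paraffin-embedded, sectioned at 5 μm, H&E stained and examined microscopically.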

Bel-7402 [7] = assay: Cell cycle arrest in human Bel7402 cells assessed as accumulation at G2/M phase at 0.5 uM after 48 hrs by propidium iodide staining based flow cytometry (reference value: 56.61%); assay type: functional
MCF7 [8] = assay: Cell cycle arrest in human MCF7 cells assessed as accumulation at S phase at 1 uM after 48 hrs by propidium iodide staining based flow cytometry (reference value: 37.18%); assay type: functional
Procedure, shortened: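 MCF-7 cells, 5 × 10^4 per well, seeded overnight, then exposed to 0.125–1 μM compound, or DMSO, for 48 h. Ethanol-fixed (70%, −20 °C, 12 h) and stained with PI/RNase at 37 °C for 30 min. Phase distribution determined by flow cytometry.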

Bel-7402 [9] = assay: Cell cycle arrest in human Bel7402 cells assessed as accumulation at G1 phase at 0.5 uM after 48 hrs by propidium iodide staining based flow cytometry (reference value: 34.61%); assay type: functional
MCF7 [10] = assay: Induction of apoptosis in human MCF7 cells assessed as early apoptotic cells at 0.5 uM after 24 hrs by Annexin-V FITC/propidium iodide staining based flow cytometry (reference value: 2.65%); assay type: functional
MCF7 [11] = assay: Induction of mitochondrial membrane potential depolarization in human MCF7 cells after 36 hrs by JC1 staining based fluorescence microscopic method; assay type: functional, cell-based
Procedure, shortened: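 MCF-7 cells were treated with 0, 0.25, 0.5 or 1 μM for 36 h and loaded with 10 μg/mL JC-1 for 30 min at 37 °C, then washed in PBS. Monomers were read at ex 490/em 535 nm and aggregates at ex 525/em 600 nm, by plate reader or fluorescence microscopy. The red/green ratio came from 10,000 cells per group, in triplicate, mean ± SD.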

For `C=C1C(=O)[C@]23[C@H](OC(=O)/C=C/c4ccccc4)[C@H]1CC[C@H]2[C@]12C=CCC(C)(C)[C@H]1[C@H](O)[C@]3(O)OC2`, the Activity (MCF7 [1]) was “Dose-dependent effect”, the Activity (Mus musculus [2]) was “Non-Toxic” and the IC50 [3] was 1560 nM. The Activity (MCF7 [4]) was “Dose-dependent effect”, the IC50 (MGC-803) was 1030 nM and the Activity (Mus musculus [5]) was “Non-Toxic”. For the same compound, the Activity (Mus musculus [6]) was “Non-Toxic”, the Activity (Bel-7402 [7]) was 57.83% and the Activity (MCF7 [8]) was 30.01%. The Activity (Bel-7402 [9]) was 34.56%, the Activity (MCF7 [10]) was 13.3% and the Activity (MCF7 [11]) was “Dose-dependent effect”.
